KSHV LANA nucl = inhibitors of KSHV LANA binding to nucleosomes | 51,000 compounds, 0.3% hits | FITC-LANA1-23 / chicken nucleosome fluorescence polarization; hits give low values | z-score (no concentration beside the values);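 active means both repeat wells score below -2 in polarization z-score versus plate sample wells, excluding overly bright wells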
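test system = FITC-LANA peptide and chicken nucleosomes | amount = 240 nM purified chicken nucleosomes (480 nM peptide binding sites), final | reagent = 50 nM FITC-LANA1-23 probe | medium = TEN-BT buffer, pH 7.5 | doses = single compound addition by pin transfer, 100 nL per well | timing = 10–45 min, room temperature | detection = fluorescence polarization | repeats = duplicate plates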
BasE inh = BasE siderophore biosynthesis inhibition; 84,000 compounds, 0.1% hits; inhibition, % (test concentration not listed); AID 485350; purified BasE, fluorescence polarization binding displacement; in the data active means inhibition above about 25%, passing the limit was not always enough;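 further: 0% = negative plate control signal and 100% = positive plate control signal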
Active calls of the source: *; . = not tested or not shown. The entries come from a sample that favours hits as a whole.

SMILES | KSHV LANA nucl | BasE inh
N#Cc1c(N)[n+]([O-])c2ccccc2[n+]1[O-] | -8.3* | 1
Cc1ccc(P2(=S)N=C3c4ccccc4CN3c3cc(N(C)C)ccc32)o1 (stereo unspecified) | . | 1
N#CC1=C2SCC(O)(c3ccco3)N2C(=O)CC1c1ccccc1F (stereo unspecified) | 0.012 | -2
Cc1nn(Cc2ccccc2Cl)c(C)c1C(=O)OCC(=O)Nc1sccc1C(N)=O | . | 0
COc1ccc(-n2c(CCC(=O)O)nc3ccccc3c2=O)c(OC)c1 | . | -4
NCCc1ccc(F)cc1 | . | -1
OC12CCCCC1C(c1ccc(F)cc1)NCC2 (stereo unspecified) | 0.22 | 2
C1=C(c2cccnc2)Nc2ncnn2C1c1cccs1 (stereo unspecified) | -8.8* | 21
CCn1nc(-c2ccccc2)nc2c(=O)n(C)c(=O)nc1-2 | -9.3* | 8

Source: PubChem BioAssay
